Assay outcomes (PubChem BioAssay)
CHOP UPR activ: activators of apoptotic arm of unfolded protein response (CHOP); CHO-CHOP luciferase reporter, UPR activation, luminescence; percent of tunicamycin response over DMSO baseline; activation, % at 10 µM; hit rate 0.34% among 330,000; AID 449763;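 active = at 10 µM dose, activation of 40% or more, normalized to positive control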
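Dosing – one dose, 10 µM in 0.5% DMSO · System – CHO-CHOP cells, stable luciferase reporter of PERK-eIF2a-CHOP signalling · Input – 500 cells/well · Control set – tunicamycin 10 µg/mL final as positive, DMSO-only wells as negative · Timing – 6 h compound treatment, 37 °C · Measure – % activation vs tunicamycin · Technique – luminescence read with Steady-Glo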
CHOP inhibitor: inhibitors of CHOP induction in ER stress response. hit rate 3.8% among 220,000. CHO-K1 CHOP-promoter luciferase, tunicamycin-induced, 15-18 h. inhibition, % at 10 µM;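 active = compounds that reduced the stress-induced luciferase reporter signal by more than about 70% of percent inhibition, limit read from the data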
ANO1 block: blocks the mouse calcium-activated chloride channel TMEM16A; normalized B-score (activity score, 25-100; higher = stronger inhibition) at 10 µM; AID 588511; hit rate 1.2% among 310,000; HEK293 TMEM16A/YFP iodide influx fluorescence, ionomycin; Q8BHY3;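 active = ratio plate-corrected score three or more library SD toward inhibition, starting fluorescence score within five deviations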;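 note: score derived from kinetic fluorescence span divided by baseline fluorescence per well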
XBP1 UPR activ: adaptive UPR (XBP1) activation | CHO-XBP1 luciferase reporter, IRE1-XBP1 UPR activation, luminescence; percent of tunicamycin response, DMSO as zero | activation, % at 20 µM | hit rate 0.33% among 330,000;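 active = versus positive control, 20 µM dose yields 30% or more activation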
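incubation = overnight seeding at 37 °C, 6 h compound treatment at 37 °C | assay system = CHO-XBP1 cells stably carrying IRE1-XBP1-driven luciferase reporter | input = 1000 cells per well | detection = luciferase luminescence | dosing = single point, 20 µM final compound, 1% DMSO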
Hep lipid drop: modulators of hepatic lipid droplet formation; AML12 mouse hepatocytes, oleate lipid droplets, BODIPY imaging; inhibition, % at 6.5 µM; hit rate 0.4% among 240,000;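 active = lipid droplet intensity inhibited by at least 50%, with more than 500 cells counted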
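Test system: AML12 mouse liver cells; schedule: overnight exposure; technique: high-content imaging of BODIPY-stained droplets and DAPI nuclei; read-out: % inhibition of corrected integrated BODIPY droplet signal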
TMEM16A act: activates or potentiates the mouse TMEM16A chloride channel; Q8BHY3; HEK293 TMEM16A/YFP-H148Q/I152L, iodide quench fluorescence; stronger effect = lower value; B-score at 10 µM; hit rate 0.3% among 340,000;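 active = fluorescence-ratio B-score plate-corrected deviation score at least 3 library SD below zero, with starting fluorescence score within 5 deviations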;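 note: channel opened by trigger with iodide after compound preincubation; score built on the fluorescence ratio of max minus min over baseline; more negative score means more quench and so TMEM16A activation or potentiation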
CHOP inh conf: confirmation of CHOP induction inhibitors; shares compounds with CHOP inhibitor; CHO-CHOP promoter luciferase reporter, tunicamycin-induced, luminescence; inhibition, % at 10 µM; hit rate 45% among 2,100;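 active = mean of three repeat readings of reporter signal inhibition above a set limit, cut at about 70% in these data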
UPR XBP1 confirm: confirmation of adaptive unfolded protein response (XBP1) activators; shares compounds with XBP1 UPR activ; CHO-XBP1 IRE1-XBP1 luciferase reporter, luminescence; activation, % at 20 µM; hit rate 63% among 1,000;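 active = reporter signal at least 30% of the positive control's activation in two or more of four replicate wells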
TMEM16A reconf: reconfirmed blocker of mouse TMEM16A calcium-activated chloride channel. shares compounds with ANO1 block. HEK293 TMEM16A/YFP-H148Q, iodide quench fluorescence; ionomycin added to raise cell calcium. inhibition, % at 10 µM. hit rate 39% among 2,300;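 active = mean duplicate percent inhibition, scaled so buffer wells are 0 and the reference blocker 100, over three buffer SD above buffer mean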
HEK293 Ca mobil: alters calcium mobilization in TMEM16A HEK293 cells, counter-screen. shares compounds with ANO1 block. TMEM16A/YFP HEK293, Fluo4 calcium mobilization. calcium response (% of ionomycin), % at 10 µM. hit rate 2% among 2,300. AID 652231;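 active = duplicate-averaged calcium signal over 20% of the ionomycin maximum, relative to buffer baseline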;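 note: each well's signal is peak minus trough fluorescence divided by its pre-addition baseline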
Parental YFP cnt: counter-screen for TMEM16A inhibitors: effect in parental YFP-HEK293 cells; iodide YFP quench, ionomycin; shares compounds with ANO1 block; 2,300 tested, under 10 active; YFP ratio F(max-min)/F0 at 10 µM; AID 652233;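 active = yellow fluorescent protein signal ratio exceeding the buffer control mean by over 5 SD of those controls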;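 note: ratio is mean of duplicate wells from kinetic YFP trace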
ClC-1 inh: selectivity of TMEM16A inhibitors: inhibition of rat ClC-1 chloride channel; shares compounds with ANO1 block; CHO ClC-1-YFP, iodide influx fluorescence quench; iodide control reads 0, buffer control 100; ratio percent, % at 10 µM; 2,300 tested, under 10 active; AID 652236;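 active = duplicate-mean ratio percent above the mean of iodide-only control wells, which defines zero, plus 5 of their SD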;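 note: higher percent means stronger block of ClC-1 iodide influx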
Of the large screens only hits and unclear results are named; the others gave an inactive call (follow-up assays come after a bar, where shown). This is a sample that favours compounds with a hit; in the whole collection about 4.2% have one here.

Cc1cc(C(=O)N/N=C/c2ccc(-c3cccc(Cl)c3Cl)o2)n[nH]1	CHOP inhibitor 101 | CHOP inh conf 73
Oc1ccc(Cl)cc1-c1cc(-c2ccco2)[nH]n1	none (no result: Hep lipid drop)
CCCc1cc(-c2[nH]ncc2-c2ccc3c(c2)OCCCO3)c(O)cc1O	CHOP inhibitor 101, ANO1 block 25 | CHOP inh conf inactive
Cn1c(=O)c2c(nc(Sc3ncnn3CC(=O)NC(C)(C)C)n2C)n(C)c1=O	CHOP inhibitor 100 | CHOP inh conf inactive
Cc1occc1-c1nnc(SCC(=O)N2CCCC(C)C2)o1 (stereo not given)	none (no result: CHOP inhibitor, ANO1 block, Hep lipid drop)
Cc1[nH]c2ccccc2c1C(=O)CSC(=S)N(C)C1CCCCC1	none
O=C(COc1ccccc1)Nc1nnc(-c2ccc(Cl)cc2)o1	none (no result: CHOP inhibitor)
CCNC(=O)c1c(NC(=O)c2cc(-c3cc(C)ccc3O)n[nH]2)sc2c1CCCC2	CHOP inhibitor 101, XBP1 UPR activ 42 | CHOP inh conf 106 | UPR XBP1 confirm 75
Cc1ccc2oc(=O)c(-c3ccc(O)cc3)c(C)c2c1	none (no result: CHOP inhibitor, ANO1 block, Hep lipid drop)
O=C(Oc1ccc2c(c1)OCC2=O)c1ccc(Cl)cc1	none
c1ccc2c(c1)N1CCCN=C1N2CCN1CCCCC1	none
CC(C)CCn1c(=O)c(C(=O)N/N=C/c2cccc(F)c2)c(O)c2ccccc21	CHOP inhibitor 106, XBP1 UPR activ 37 | CHOP inh conf 90 | UPR XBP1 confirm inactive
CCN(c1ccccc1)c1cc(C)nc2nc(C)nn12	none
COc1ccc(NC(=O)c2cc3c(=O)n(C)c4ccccc4c3n2C)cc1Cl	CHOP inhibitor 101, XBP1 UPR activ 32 | CHOP inh conf inactive | UPR XBP1 confirm 72
Nc1nc(SCc2ccc(Cl)cc2Cl)nc2nc3c(cc12)CCCC3	CHOP inhibitor 103, XBP1 UPR activ 59 | CHOP inh conf inactive | UPR XBP1 confirm 133
CCCOC(=O)c1cccc(Nc2nc(-c3cccnc3)nc3ccccc23)c1	CHOP inhibitor 96, XBP1 UPR activ 32 | CHOP inh conf inactive | UPR XBP1 confirm 58
CCC1CCCCN1S(=O)(=O)c1ccc(NC(=O)C2CC(=O)N(C(C)(C)C)C2)cc1 (stereo not given)	none (no result: CHOP UPR activ, CHOP inhibitor, ANO1 block, XBP1 UPR activ, Hep lipid drop)
Cc1nn(C)cc1CNCc1c(C(=O)N2CCCCC2)nc2c(C)cccn12	none
